Series [1] deals with Candida albicans. The series is described as follows: Antifungal activity against Candida albicans NCCLS84 after 24 hrs by XTT assay. In kind it is functional. As to conditions: SC5314, 24 h, in the assay text read “SC5314” for “NCCLS84”. In general terms: Tetrazolium dyes change colour on reduction, which living cells bring about.
The nature of series [2]: Inhibition of Candida glabrata DHFR using dihydrofolate as substrate preincubated for 5 mins followed by substrate addition in presence of NADPH. The arrangement: species or system Nakaseomyces glabratus. In outline: (§1)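 Racemic inhibitor from DMSO stock (<2% DMSO in assay) was preincubated 5 min with enzyme and 100 μM NADPH. NADPH consumption was followed at 340 nm for 1 min at 25 °C, in triplicate.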

Series [3] can be described thus: Kinetic solubility of the compound in water after 30 mins by HPLC analysis. In kind it is physicochemical. The conditions noted are these: read-out: Kinetic_solubility.
A further series concerns MCF10. The series is described as follows: Cytotoxicity against human MCF10 cells. It is filed as cell-based.
Another series concerns Nakaseomyces glabratus. Put plainly: Antifungal activity against Candida glabrata NCCLS84 after 24 hrs by Alamar Blue assay. As to conditions: NCCLS84, 24 h. Background: The colour change of resazurin is a common sign of viable cells or microbes.
Series [4] deals with Candida albicans. The series is described as follows: Antifungal activity against Candida albicans after 24 hrs by assay in presence of 0.01% Triton X-100.
Series [5] deals with T1, Dihydrofolate reductase (Candida albicans, UniProt P22906).
T1 sequence (P22906 whole entry): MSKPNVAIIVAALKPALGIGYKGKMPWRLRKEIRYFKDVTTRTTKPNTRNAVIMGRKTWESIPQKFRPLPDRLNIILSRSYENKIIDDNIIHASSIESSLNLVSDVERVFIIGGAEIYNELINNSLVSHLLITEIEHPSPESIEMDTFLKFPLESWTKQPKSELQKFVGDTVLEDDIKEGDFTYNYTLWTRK
Put plainly: Inhibition of Candida albicans DHFR using dihydrofolate as substrate preincubated for 5 mins followed by substrate addition in presence of NADPH. Summed up: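 Consumption of NADPH followed at 340 nm for 1 min at 25 °C. Buffer: 20 mM TES pH 7.0, 50 mM KCl, 10 mM 2-mercaptoethanol, 0.5 mM EDTA, 1 mg/mL BSA. Saturating 100 μM NADPH and 100 μM dihydrofolate, limiting enzyme. Racemic inhibitor was added from DMSO stocks at under 2% DMSO final. Triplicate runs.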

In series [6] the target is T2, Dihydrofolate reductase (Homo sapiens, UniProt P00374).
T2 sequence (P00374 whole entry): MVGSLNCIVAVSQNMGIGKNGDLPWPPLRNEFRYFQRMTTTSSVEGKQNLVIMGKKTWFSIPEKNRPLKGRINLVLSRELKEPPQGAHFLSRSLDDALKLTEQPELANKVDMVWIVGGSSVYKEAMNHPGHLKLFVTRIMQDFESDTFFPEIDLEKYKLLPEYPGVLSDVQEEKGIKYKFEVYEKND
Put plainly: Inhibition of human DHFR using dihydrofolate as substrate preincubated for 5 mins followed by substrate addition in presence of NADPH. Summed up:
as §1

For series [7], the system named is Candida albicans. Put plainly: Antifungal activity against Candida albicans after 24 hrs by assay.
The nature of series [8]: Kinetic solubility of the compound in water after 30 mins by HPLC analysis in presence of 0.02% HPMC. In kind it is physicochemical. As to conditions: water with 0.02% HPMC; read-out: Kinetic_solubility.
The nature of series [9]: Selectivity ratio of IC50 for human DHFR to IC50 for Candida albicans DHFR.
The nature of series [10]: Selectivity ratio of IC50 for human DHFR to IC50 for Candida glabrata DHFR.
Series [11] concerns Candida albicans. Put plainly: Antifungal activity against Candida albicans NCCLS84 at 100 ug/ml after 24 hrs by XTT assay. It is filed as functional, organism-based.

Molecules are shown by their SMILES. Converted amounts (≈) assume the structure as drawn. The source made the active and inactive calls. No cut-off for these calls is given here.

`COc1cc(-c2ccccc2)cc(C(C)C#Cc2c(C)nc(N)nc2N)c1` (stereo unspecified) displayed an MIC against Candida albicans [1] of 23 µg/mL (≈ 64.2 µM). The concentration for half-maximal inhibition (IC50) in series [2] was 7.3 nM.
Turning to `CCc1nc(N)nc(N)c1C#CC(C)c1ccc(-c2ccccc2)nc1` (stereo unspecified), the MIC in the series with Candida albicans [1] came out at 0.39 µg/mL (≈ 1.14 µM); in the series on Nakaseomyces glabratus it was 0.78 µg/mL (≈ 2.27 µM). For the same molecule, the values for the IC50 (in series [2]; in the series with MCF10) were 23 nM and 148000 nM, respectively. Besides, the solubility kinetic at 0.5 h in series [3] amounted to 20 µg/mL (≈ 58.2 µM).
On to `CCc1nc(N)nc(N)c1C#CC(C)c1cc(OC)cc(-c2ccncc2)c1` (stereo unspecified), for which the figures for the MIC in the series on Candida albicans [1], in the series with Candida albicans [4] and with Nakaseomyces glabratus were 25 µg/mL (≈ 66.9 µM), 6.25 µg/mL and 1.3 µg/mL (≈ 3.48 µM), respectively.
With `CCc1nc(N)nc(N)c1C#CC(C)c1ccc(-c2ccccc2)cc1` (stereo unspecified), the IC50 worked out at 23 nM on Dihydrofolate reductase [5], 174 nM at Dihydrofolate reductase [6], 6 nM in series [2] and 505000 nM with MCF10. Besides, the MIC came to 7.5 µg/mL (≈ 21.9 µM) against Candida albicans [1] and 3.1 µg/mL (≈ 9.05 µM) in the series on Nakaseomyces glabratus.
Regarding `CCc1nc(N)nc(N)c1C#CC(C)c1ccc(-c2ccc(N(C)C)cc2)cc1OC` (stereo unspecified), the MIC entry in the series on Candida albicans [7] was “inactive”.
Take `COc1cc(-c2ccccc2)ccc1C(C)C#Cc1c(C)nc(N)nc1N` (stereo unspecified): the figures for the IC50 on Dihydrofolate reductase [5], at Dihydrofolate reductase [6] and in the series with MCF10 were 20 nM, 340 nM and 74000 nM, respectively. The MIC with Candida albicans [1] was found to be 1.6 µg/mL (≈ 4.46 µM); against Nakaseomyces glabratus it was 0.39 µg/mL (≈ 1.09 µM). Also, in series [8], the solubility kinetic at 0.5 h turned out to be 25 µg/mL.
As for `COc1cc(C(C)C#Cc2c(C)nc(N)nc2N)ccc1-c1ccccc1` (stereo unspecified), the minimum inhibitory concentration (MIC) was determined as 6.25 µg/mL (≈ 17.4 µM) in the series on Candida albicans [1] and 0.78 µg/mL (≈ 2.18 µM) against Nakaseomyces glabratus. The molecule also came in with a half-inhibitory concentration (IC50) with MCF10 of 80000 nM.
Consider `CCc1nc(N)nc(N)c1C#CC(C)c1ccc(-c2ccncc2)cc1OC` (stereo unspecified), for which the 50% inhibitory concentration (IC50) was found to be 33 nM at Dihydrofolate reductase [5], 127 nM on Dihydrofolate reductase [6], 19 nM in series [2] and 216000 nM in the series with MCF10. Moreover, the values for the minimum inhibitory concentration (MIC) against Candida albicans [1] and in the series on Nakaseomyces glabratus were 25 µg/mL (≈ 66.9 µM) and 0.78 µg/mL (≈ 2.09 µM), respectively.
As for `CCc1nc(N)nc(N)c1C#CC(C)c1ccc(-c2ccc(C(=O)OC)cc2)cc1OC` (stereo unspecified), the IC50 in the series on MCF10 was found to be 96000 nM.
As to `CCc1nc(N)nc(N)c1C#CC(C)c1ccc(-c2ccc(C)cc2)nc1` (stereo unspecified), the MIC against Candida albicans [1] stood at 0.39 µg/mL (≈ 1.09 µM); with Nakaseomyces glabratus it was 0.2 µg/mL (≈ 0.56 µM). The result with Candida albicans [4] was Active. Also, in series [2], the IC50 was 27 nM. The solubility kinetic at 0.5 h in series [3] turned out to be 15 µg/mL (≈ 42 µM).
For the molecule `CCc1nc(N)nc(N)c1C#CC(C)c1ccc(-c2ccc(F)cc2)cc1OC` (stereo unspecified), the IC50 at Dihydrofolate reductase [5] was found to be 43 nM; on Dihydrofolate reductase [6], 148 nM; in the series on MCF10, 60000 nM. Also, the MIC was found to be 1.8 µg/mL (≈ 4.61 µM) against Candida albicans [1] and 7.5 µg/mL (≈ 19.2 µM) in the series on Nakaseomyces glabratus.
With `COc1cc(C(C)C#Cc2c(C)nc(N)nc2N)c(OC)cc1-c1ccccc1` (stereo unspecified), the 50% inhibitory concentration (IC50) was determined as 36 nM at Dihydrofolate reductase [5], 314 nM on Dihydrofolate reductase [6] and 8.2 nM in series [2]. Also, the figures for the MIC in the series on Candida albicans [1] and against Nakaseomyces glabratus were 3.1 µg/mL (≈ 7.98 µM) and 1.6 µg/mL (≈ 4.12 µM), respectively.
Consider `CCc1nc(N)nc(N)c1C#CC(C)c1ccc(-c2ccccc2)cc1OC` (stereo unspecified), for which the IC50 at Dihydrofolate reductase [5] turned out to be 49 nM; on Dihydrofolate reductase [6], 172 nM; in series [2], 31 nM. Moreover, the MIC against Candida albicans [1] came out at 6.3 µg/mL (≈ 16.9 µM); in the series on Nakaseomyces glabratus, 1.6 µg/mL (≈ 4.3 µM). Also, the figures for the Ratio IC50 in series [9] and in series [10] were 4 and 6, respectively.
As to `CCc1nc(N)nc(N)c1C#CC(C)c1ccc(-c2ccc(O)cc2)cc1OC` (stereo unspecified), in the series with Candida albicans [11], the result was inactive. The IC50 in the series with MCF10 was determined as 148000 nM.
In turn, `CCc1nc(N)nc(N)c1C#CC(C)c1ccc(-c2ccc(C#N)cc2)cc1OC` (stereo unspecified) displayed a 50% inhibitory concentration (IC50) with MCF10 of 50000 nM.
Take `CCc1nc(N)nc(N)c1C#CC(C)c1ccc(-c2ccc(C)cc2)cc1OC` (stereo unspecified): the results for the half-maximal inhibitory concentration (IC50) (on Dihydrofolate reductase [5]; on Dihydrofolate reductase [6]; in [2]) were 48 nM, 208 nM and 22 nM, respectively. Besides, the results for the MIC in the series with Candida albicans [1] and against Nakaseomyces glabratus were 3.1 µg/mL (≈ 8.02 µM) and 1.6 µg/mL (≈ 4.14 µM), respectively. Besides, the Ratio IC50 stood at 4 in [9] and 9 in series [10].
Consider `CCc1nc(N)nc(N)c1C#CC(C)c1ccc(-c2ccc(OC(N)=O)cc2)cc1OC` (stereo unspecified), for which the MIC result with Candida albicans [7] was “inactive”.
For `CCc1nc(N)nc(N)c1C#CC(C)c1cnc(-c2ccccc2)nc1` (stereo unspecified), the results for the MIC in the series with Candida albicans [1] and against Nakaseomyces glabratus were 0.19 µg/mL (≈ 0.552 µM) and 0.78 µg/mL (≈ 2.26 µM), respectively. Also, the IC50 in [2] came to 22 nM; in the series with MCF10, 216000 nM. Besides, the solubility kinetic at 0.5 h in [3] turned out to be 60 µg/mL (≈ 174 µM).

Broadly, the MIC is the lowest concentration found to suppress growth. What is called IC50 is the concentration needed to halve the response being measured.

Source of the values: ChEMBL document CHEMBL3232887, “Propargyl-linked antifolates are dual inhibitors of Candida albicans and Candida glabrata” (J Med Chem, 2014).
